Active and inactive are the calls of the source. The rule behind the calls is not given here.
Legend:
[1] = molecular target: T1, Endo-beta-N-acetylglucosaminidase (Arthrobacter protophormiae, UniProt Q9ZB22); assay: Inhibition of Arthrobacter protophormiae endo-beta-N-acetylglucosaminidase after 5 mins by HPAEC-PED method; set-up: species or system Glutamicibacter protophormiae
T1 sequence (Q9ZB22 whole entry): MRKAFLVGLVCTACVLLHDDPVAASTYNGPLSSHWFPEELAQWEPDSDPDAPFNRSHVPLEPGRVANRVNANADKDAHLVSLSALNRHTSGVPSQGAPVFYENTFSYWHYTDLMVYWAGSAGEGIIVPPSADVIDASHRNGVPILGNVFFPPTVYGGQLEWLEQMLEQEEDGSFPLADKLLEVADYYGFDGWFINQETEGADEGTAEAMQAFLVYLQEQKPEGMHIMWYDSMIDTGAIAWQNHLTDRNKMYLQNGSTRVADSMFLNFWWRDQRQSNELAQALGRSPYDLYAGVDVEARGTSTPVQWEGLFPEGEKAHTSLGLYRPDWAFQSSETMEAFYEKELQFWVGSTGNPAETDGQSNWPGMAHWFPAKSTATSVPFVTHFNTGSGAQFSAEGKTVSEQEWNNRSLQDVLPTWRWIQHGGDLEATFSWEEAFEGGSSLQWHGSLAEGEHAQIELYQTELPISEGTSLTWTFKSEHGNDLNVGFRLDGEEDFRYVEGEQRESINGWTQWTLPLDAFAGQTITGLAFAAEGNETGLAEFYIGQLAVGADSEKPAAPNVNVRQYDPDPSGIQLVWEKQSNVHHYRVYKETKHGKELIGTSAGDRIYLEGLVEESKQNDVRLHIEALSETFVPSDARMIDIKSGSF
How it was run: (§1)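 Man9GlcNAc2Asn (500 μM) as substrate in 50 mM phosphate buffer pH 6.5. Limited enzyme is incubated with or without serial dilutions of thiazoline at 30°C for 5 min. Reaction stopped by heating at 100°C for 3 min. Man9GlcNAc hydrolysis product quantified by HPAEC-PED.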

[2] = Inhibition of Mucor hiemalis endo-beta-N-acetylglucosaminidase after 5 mins by HPAEC-PED method; how it was run: as §1
Flavobacterium sp. [3] = assay: Inhibition of Flavobacterium sp. endo-beta-N-acetylglucosaminidase at 100 uM after 5 mins by HPAEC-PED method
How it was run: (§2)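 Endo-Fsp assay uses Man5GlcNAc2Asn as substrate in 50 mM phosphate buffer pH 6.5. Limited enzyme is incubated with or without thiazoline at 30°C for 5 min, then heated at 100°C for 3 min to stop. Hydrolytic product quantified by HPAEC-PED.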

[4] = molecular target: T2, Endo-beta-N-acetylglucosaminidase (Arthrobacter protophormiae) (UniProt Q9ZB22); assay: Inhibition of Arthrobacter protophormiae endo-beta-N-acetylglucosaminidase upto 500 uM after 5 mins by HPAEC-PED method; details: Glutamicibacter protophormiae; how it was run: as §1
T2 sequence (whole entry): T1 sequence (Q9ZB22 whole entry)

Mucor hiemalis = assay: Inhibition of Mucor hiemalis endo-beta-N-acetylglucosaminidase upto 500 uM after 5 mins by HPAEC-PED method; how it was run: as §1
Flavobacterium sp. [5] = assay: Inhibition of Flavobacterium sp. endo-beta-N-acetylglucosaminidase at 1uM after 5 mins by HPAEC-PED method; how it was run: as §2
[6] = molecular target: T3, Cytosolic endo-beta-N-acetylglucosaminidase (Homo sapiens, UniProt Q8NFI3); assay: Inhibition of human endo-beta-N-acetylglucosaminidase expressed in Hek293 cells after 3 mins; assay type: cell-based
T3 sequence (Q8NFI3 whole entry): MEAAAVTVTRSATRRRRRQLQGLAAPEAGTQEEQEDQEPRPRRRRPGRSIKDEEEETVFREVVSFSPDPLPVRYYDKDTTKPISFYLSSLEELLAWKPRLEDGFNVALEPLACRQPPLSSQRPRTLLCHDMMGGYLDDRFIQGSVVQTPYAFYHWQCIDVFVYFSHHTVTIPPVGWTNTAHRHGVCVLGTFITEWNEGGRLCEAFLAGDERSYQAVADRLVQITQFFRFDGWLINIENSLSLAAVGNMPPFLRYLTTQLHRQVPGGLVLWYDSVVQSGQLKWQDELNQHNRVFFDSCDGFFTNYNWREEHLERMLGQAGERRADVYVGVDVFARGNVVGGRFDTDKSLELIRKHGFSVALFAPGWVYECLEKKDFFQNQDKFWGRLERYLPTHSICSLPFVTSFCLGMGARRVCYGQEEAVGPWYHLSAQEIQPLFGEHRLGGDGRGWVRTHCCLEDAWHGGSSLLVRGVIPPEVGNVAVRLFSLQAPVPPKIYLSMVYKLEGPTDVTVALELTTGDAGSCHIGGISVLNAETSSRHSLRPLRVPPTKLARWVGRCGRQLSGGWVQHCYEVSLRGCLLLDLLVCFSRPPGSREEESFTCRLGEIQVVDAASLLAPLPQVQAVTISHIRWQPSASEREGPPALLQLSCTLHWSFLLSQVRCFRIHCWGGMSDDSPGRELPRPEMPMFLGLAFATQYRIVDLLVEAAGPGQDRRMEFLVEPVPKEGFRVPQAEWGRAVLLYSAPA
How it was run: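 Enzyme source: HEK293 cells transfected with pcDNA-hENGase, extracted 48 h later in Hepes-KOH pH 7.0 with protease inhibitors. The 100,000 × g soluble fraction was assayed in 40 mM Mes-NaOH pH 6.1 with 1 μM Man9GlcNAc2-PA and inhibitor from 10 mM to 0.1 μM, 3 min at 37°C. Reaction stopped by boiling; product quantified by C18 HPLC.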

| IC50 [1] | IC50 [2] | Activity (Flavobacterium sp. [3]) | Activity [4] | Activity (Mucor hiemalis) | inhibition (Flavobacterium sp. [5]) | IC50 [6] | SMILES |
| --- | --- | --- | --- | --- | --- | --- | --- |
| 38 µM | 80 µM | inactive |  |  |  |  | CC1=N[C@@H]2[C@@H](O)[C@H](O[C@@H]3O[C@H](CO)[C@@H](O)[C@H](O)[C@@H]3O)[C@@H](CO)O[C@H]2S1 |
|  |  |  | inactive | inactive |  |  | CC1=N[C@@H]2[C@@H](O)[C@H](O)[C@@H](CO)O[C@H]2S1 |
| 13 µM | 64 µM | inactive |  |  |  |  | CC1=N[C@@H]2[C@@H](O)[C@H](O[C@@H]3O[C@H](CO[C@H]4O[C@H](CO)[C@@H](O)[C@H](O)[C@@H]4O)[C@@H](O)[C@H](O[C@@H]4O[C@H](CO)[C@@H](O)[C@H](O)[C@@H]4O)[C@@H]3O)[C@@H](CO)O[C@H]2S1 |
| 0.22 µM | 6 µM |  |  |  | 75% | 0.42 µM | CC1=N[C@@H]2[C@@H](O)[C@H](O[C@@H]3O[C@H](CO[C@H]4O[C@H](CO[C@H]5O[C@H](CO[C@H]6O[C@H](CO)[C@@H](O)[C@H](O)[C@@H]6O)[C@@H](O)[C@H](O)[C@@H]5O)[C@@H](O)[C@H](O[C@@H]5O[C@H](CO)[C@@H](O)[C@H](O[C@@H]6O[C@H](CO)[C@@H](O)[C@H](O)[C@@H]6O)[C@@H]5O)[C@@H]4O)[C@@H](O)[C@H](O[C@@H]4O[C@H](CO)[C@@H](O)[C@H](O)[C@@H]4O[C@@H]4O[C@H](CO)[C@@H](O)[C@H](O)[C@@H]4O[C@@H]4O[C@H](CO)[C@@H](O)[C@H](O)[C@@H]4O)[C@@H]3O)[C@@H](CO)O[C@H]2S1 |

From ChEMBL document CHEMBL1142421, “Synthesis and inhibitory activity of oligosaccharide thiazolines as a class of mechanism-based inhibitors for endo-beta-N-acetylglucosaminidases” (Bioorg Med Chem, 2008)
